{"source": "ChEMBL document CHEMBL1143425", "about": "“Paradoxical growth effect of caspofungin observed on biofilms and planktonic cells of five different Candida species” (2007)", "key": {"[1]": {"system": "Candida tropicalis", "test": "Effect on morphology in Candida tropicalis grown as planktonic cells assessed as inhibition of hyphae and pseudohyphae at 8 ug/ml after 48 hrs", "assay_type": "functional, organism-based", "procedure,_shortened": "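Clinical isolates were tested by CLSI M27-A2 broth microdilution with caspofungin dissolved in sterile water. After 48 h incubation, cells were taken from drug-containing and drug-free control wells. They were examined by light microscopy at ×400 for hyphae or pseudohyphae, rounding or clumping, and enlarged globose cells.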"}, "[2]": {"system": "Candida orthopsilosis", "test": "Effect on morphology in Candida orthopsilosis grown as biofilm assessed as rounding and clumping at 32 ug/ml after 48 hrs", "assay_type": "functional, organism-based", "procedure,_shortened": "(§1)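 Biofilms formed in RPMI 1640 wells were exposed to caspofungin for 48 h and compared with drug-free control wells. Wells were examined in the plate under an inverted light microscope at ×200 and photographed.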"}, "[3]": {"system": "Candida orthopsilosis", "test": "Antimicrobial activity against Candida orthopsilosis BR-A39 grown as biofilm after 48 hrs by XTT reduction assay", "assay_type": "functional", "conditions": "Lodderomyces orthopsilosis", "procedure,_shortened": "(§2)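 Isolates were grown on Sabouraud agar (30°C, 24 h), then overnight in RPMI 1640 with MOPS, pH 7.0, at 35°C with shaking. Cells were washed and set to ~1 × 10^7 cells/ml, attached 1.5 h at 37°C, and grown 24 h. Biofilms were then exposed to caspofungin in 10 twofold dilutions (2–1,024 μg/ml) for 48 h at 35°C with shaking. Read-out was XTT-menadione, 1 h, 35°C, dark, A490, cell-free blank subtracted. MIC was the 50% drop in activity versus drug-free control. Tested in duplicate.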"}, "[4]": {"system": "Candida orthopsilosis", "test": "Antimicrobial activity against Candida orthopsilosis BR-A36 grown as biofilm assessed as concentration producing paradoxical growth after 48 hrs by XTT reduction assay", "assay_type": "functional", "procedure,_shortened": "(§3)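 Sabouraud-grown cells were shaken overnight (18 h, 120 rpm, 35°C) in RPMI 1640 with MOPS at pH 7.0, then washed and set at ~1 × 10^7 cells/ml. Attachment lasted 1.5 h at 37°C, and growth ran 24 h before challenge. Caspofungin was added in RPMI at 2–1,024 μg/ml (10 doublings) for 48 h at 35°C with shaking. XTT-menadione was read at 490 nm after 1 h at 35°C in the dark, with blank wells subtracted. MIC was taken as 50% reduction versus drug-free wells, and PG as >50% of control above MIC. Assays were run in duplicate.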"}, "[5]": {"system": "Candida metapsilosis", "test": "Antimicrobial activity against Candida metapsilosis BR-A41 grown as biofilm after 48 hrs by XTT reduction assay", "assay_type": "functional", "conditions": "Lodderomyces metapsilosis", "procedure,_shortened": "as §3"}, "[6]": {"system": "Candida parapsilosis", "test": "Effect on morphology in Candida parapsilosis grown as biofilm assessed as inhibition of hyphae and pseudohyphae at 128 ug/ml after 48 hrs", "assay_type": "functional, organism-based", "procedure,_shortened": "as §1"}, "[7]": {"system": "Candida tropicalis", "test": "Antimicrobial activity against Candida tropicalis BR-A18 grown as biofilm assessed as paradoxical growth after 48 hrs by XTT reduction assay", "assay_type": "functional, organism-based", "procedure,_shortened": "(§4)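 Clinical isolates were grown overnight (18 h, 35°C, 120 rpm) in RPMI 1640 with MOPS, pH 7.0, then washed and set to ~1 × 10^7 cells/ml. Cells attached for 1.5 h at 37°C, 75 rpm, then biofilms grew 24 h. Caspofungin was given as doubling dilutions of 2–1,024 μg/ml for 48 h at 35°C, 75 rpm. Read-out was XTT-menadione in PBS, 1 h at 35°C in the dark, A490, cell-free blank subtracted. MIC was a 50% drop in activity versus drug-free; PG was >50% of control above MIC. Run in duplicate.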"}, "[8]": {"system": "Candida metapsilosis", "test": "Antimicrobial activity against Candida metapsilosis BR-A44 grown as planktonic cell after 48 hrs by XTT reduction assay", "assay_type": "functional", "conditions": "Lodderomyces metapsilosis", "procedure,_shortened": "(§5)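 Planktonic cells were tested by CLSI M27-A2 broth microdilution with caspofungin in water, incubated 48 h. XTT-menadione was added to each well, plates were held 1 h at 35°C in the dark and centrifuged, and supernatant absorbance was read at 490 nm. MIC was defined as 50% decrease in metabolic activity versus drug-free control. PG was defined as ≥20% of control activity at concentrations above MIC.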"}, "[9]": {"system": "Candida tropicalis", "test": "Antimicrobial activity against Candida tropicalis BR-A18 grown as planktonic cell assessed as paradoxical growth after 48 hrs by XTT reduction assay", "assay_type": "functional, organism-based", "procedure,_shortened": "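Planktonic broth microdilution followed CLSI M27-A2, with caspofungin dissolved in water. After 48 h, XTT-menadione was added to each well and plates were incubated 1 h at 35°C in the dark. Cells were pelleted by centrifugation and the supernatant was read at 490 nm. MIC was the lowest concentration giving a 50% drop in metabolic activity versus the drug-free control. PG was ≥20% of drug-free activity above the MIC.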"}, "[10]": {"system": "Candida albicans", "test": "Antimicrobial activity against Candida albicans BR-A4 grown as biofilm assessed as concentration producing paradoxical growth after 48 hrs by XTT reduction assay", "assay_type": "functional", "procedure,_shortened": "as §3"}, "[11]": {"system": "Candida tropicalis", "test": "Antimicrobial activity against Candida tropicalis BR-A14 grown as biofilm after 48 hrs by XTT reduction assay", "assay_type": "functional", "procedure,_shortened": "as §4"}, "[12]": {"system": "Candida albicans", "test": "Antimicrobial activity against Candida albicans BR-A7 grown as planktonic cell after 48 hrs by XTT reduction assay", "assay_type": "functional", "procedure,_shortened": "(§6)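 Planktonic broth microdilution followed CLSI M27-A2, with caspofungin dissolved in water. After 48 h, XTT-menadione was added to the wells and plates were kept 1 h at 35°C in the dark. Plates were then centrifuged and supernatant A490 was read. MIC was the lowest concentration giving a 50% decrease in metabolic activity versus drug-free control. Paradoxical growth was defined as ≥20% of control activity above the MIC.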"}, "[13]": {"system": "Candida parapsilosis", "test": "Antimicrobial activity against Candida parapsilosis BR-A29 grown as planktonic cell after 48 hrs by XTT reduction assay", "assay_type": "functional", "conditions": "Lodderomyces parapsilosis", "procedure,_shortened": "as §6"}, "[14]": {"system": "Candida parapsilosis", "test": "Antimicrobial activity against Candida parapsilosis BR-A31 grown as planktonic cell after 48 hrs by XTT reduction assay", "assay_type": "functional", "conditions": "Lodderomyces parapsilosis", "procedure,_shortened": "as §6"}, "[15]": {"system": "Candida metapsilosis", "test": "Antimicrobial activity against Candida metapsilosis BR-A41 grown as planktonic cell assessed as paradoxical growth after 48 hrs by XTT reduction assay", "assay_type": "functional, organism-based", "procedure,_shortened": "as §5"}, "[16]": {"system": "Candida tropicalis", "test": "Antimicrobial activity against Candida tropicalis BR-A8 grown as planktonic cell after 48 hrs by XTT reduction assay", "assay_type": "functional", "procedure,_shortened": "as §6"}, "[17]": {"system": "Candida albicans", "test": "Antimicrobial activity against Candida albicans BR-A4 grown as planktonic cell after 48 hrs by XTT reduction assay", "assay_type": "functional", "procedure,_shortened": "as §6"}, "[18]": {"system": "Candida tropicalis", "test": "Effect on morphology in Candida tropicalis grown as biofilm assessed as inhibition of hyphae and pseudohyphae at 8 ug/ml after 48 hrs", "assay_type": "functional, organism-based", "procedure,_shortened": "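Overnight RPMI 1640 cultures (MOPS, pH 7.0) were washed and set to about 1 × 10^7 cells/ml, then attached to polystyrene wells for 1.5 h at 37°C at 75 rpm. After 24 h biofilm growth, wells were washed and given doubling caspofungin dilutions (2–1,024 μg/ml in RPMI) for 48 h at 35°C at 75 rpm. Biofilms were viewed in situ by inverted light microscopy at ×200 alongside drug-free wells.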"}, "[19]": {"system": "Candida albicans", "test": "Antimicrobial activity against Candida albicans BR-A2 grown as planktonic cell after 48 hrs by XTT reduction assay", "assay_type": "functional", "procedure,_shortened": "as §6"}, "[20]": {"system": "Candida orthopsilosis", "test": "Antimicrobial activity against Candida orthopsilosis BR-A32 grown as biofilm after 48 hrs by XTT reduction assay", "assay_type": "functional", "conditions": "Lodderomyces orthopsilosis", "procedure,_shortened": "as §2"}, "[21]": {"system": "Candida metapsilosis", "test": "Antimicrobial activity against Candida metapsilosis BR-A43 grown as planktonic cell after 48 hrs by XTT reduction assay", "assay_type": "functional", "conditions": "Lodderomyces metapsilosis", "procedure,_shortened": "as §5"}, "[22]": {"system": "Candida tropicalis", "test": "Antimicrobial activity against Candida tropicalis BR-A14 grown as biofilm assessed as paradoxical growth after 48 hrs by XTT reduction assay", "assay_type": "functional, organism-based", "procedure,_shortened": "as §4"}, "[23]": {"system": "Candida parapsilosis", "test": "Effect on morphology in Candida parapsilosis grown as biofilm assessed as rounding and clumping at 128 ug/ml after 48 hrs", "assay_type": "functional, organism-based", "procedure,_shortened": "as §1"}, "[24]": {"system": "Candida metapsilosis", "test": "Antimicrobial activity against Candida metapsilosis BR-A40 grown as planktonic cell after 48 hrs by XTT reduction assay", "assay_type": "functional", "conditions": "Lodderomyces metapsilosis", "procedure,_shortened": "as §5"}}, "note": "Active and inactive are the calls of the source.", "data": [{"smiles": "CC[C@H](C)C[C@H](C)CCCCCCCCC(=O)N[C@H]1C[C@@H](O)[C@@H](NCCN)NC(=O)[C@@H]2[C@@H](O)CCN2C(=O)[C@H]([C@H](O)CCN)NC(=O)[C@H]([C@H](O)[C@@H](O)c2ccc(O)cc2)NC(=O)[C@@H]2C[C@@H](O)CN2C(=O)[C@H]([C@@H](C)O)NC1=O", "note": "[CASPOFUNGIN]", "values": [{"measurement": "Activity", "setting": "[1]", "result": "Active"}, {"measurement": "Activity", "setting": "[2]", "result": "Active"}, {"measurement": "MIC", "setting": "[3]", "result": 2, "unit": "µg/mL"}, {"measurement": "Activity", "setting": "[4]", "result": 16, "unit": "µg/mL"}, {"measurement": "MIC", "setting": "[5]", "result": 2, "unit": "µg/mL"}, {"measurement": "Activity", "setting": "[6]", "result": "Active"}, {"measurement": "Activity", "setting": "[7]", "result": "Active"}, {"measurement": "MIC", "setting": "[8]", "result": 2, "unit": "µg/mL"}, {"measurement": "Activity", "setting": "[9]", "result": "Active"}, {"measurement": "Activity", "setting": "[10]", "result": 16, "unit": "µg/mL"}, {"measurement": "MIC", "setting": "[11]", "result": 256, "unit": "µg/mL"}, {"measurement": "MIC", "setting": "[12]", "result": 0.5, "unit": "µg/mL"}, {"measurement": "MIC", "setting": "[13]", "result": 2, "unit": "µg/mL"}, {"measurement": "MIC", "setting": "[14]", "result": 2, "unit": "µg/mL"}, {"measurement": "Activity", "setting": "[15]", "result": "inactive"}, {"measurement": "MIC", "setting": "[16]", "result": 1, "unit": "µg/mL"}, {"measurement": "MIC", "setting": "[17]", "result": 0.5, "unit": "µg/mL"}, {"measurement": "Activity", "setting": "[18]", "result": "Active"}, {"measurement": "MIC", "setting": "[19]", "result": 0.5, "unit": "µg/mL"}, {"measurement": "MIC", "setting": "[20]", "result": 2, "unit": "µg/mL"}, {"measurement": "MIC", "setting": "[21]", "result": 2, "unit": "µg/mL"}, {"measurement": "Activity", "setting": "[22]", "result": "Active"}, {"measurement": "Activity", "setting": "[23]", "result": "Active"}, {"measurement": "MIC", "setting": "[24]", "result": 1, "unit": "µg/mL"}]}]}
